Measurements taken from ChEMBL document CHEMBL1132160, “Structure-antiviral activity relationship in the series of pyrimidine and purine N-[2-(2-phosphonomethoxy)ethyl] nucleotide analogues. 1. Derivatives substituted at the carbon atoms of the base” (J Med Chem, 1999).
Converted amounts (≈) assume the structure as drawn.

Tests used:
[1] = tested on: Human immunodeficiency virus 1; assay: Antiviral activity against human immunodeficiency virus type-1 (HIV-1) in MT-4 cells; format: functional, organism-based; conditions: Human immunodeficiency virus 1, MT4
Procedure, shortened: (§1)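 Human MT-4 cells (~4 × 10⁵ cells/mL) were infected with 100 CCID50 of HIV-1 (IIIB)/mL and seeded into wells containing compound dilutions. After 5 days at 37 °C, viable cells were counted by trypan blue exclusion in a blood cell counting chamber.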

MT4 [2] = assay: Antiviral activity against human immunodeficiency virus type 2 (HIV-2) in MT-4 cells; format: functional, cell-based
[3] = Inhibitory activity against murine sarcoma virus induced transformation of murine C3H/3T3 embryo fibroblasts; format: functional, Mus musculus
Procedure, shortened: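 Murine C3H/3T3 embryo fibroblasts were seeded at 5 × 10⁵ cells/mL. After 24 h they were infected with 80 focus-forming units of MSV for 90–120 min at 37 °C. The medium was then replaced with fresh medium containing various compound concentrations, and transformation was examined microscopically after 6 days.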

[4] = Inhibitory activity against herpes simplex virus type 2 (HSV-2) 196 strain; format: functional
Procedure, shortened: (§2)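 Confluent E6SM cell cultures were inoculated with 100 CCID50 of virus and allowed 1 h for adsorption. Residual virus was then removed, and the cells were incubated with test compound at 400, 200, 100, ... μg/mL. Viral cytopathicity was scored once it reached completion in untreated infected controls.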

Human alphaherpesvirus 1 [5] = assay: Inhibitory activity against herpes simplex virus type 1 (HSV-1) KOS strain; format: functional, organism-based; procedure, shortened: as §2
[6] = tested on: Human immunodeficiency virus 1; assay: Inhibitory activity of compound against human immunodeficiency virus type 1 (HIV-1) induced cytopathogenicity in MT-4 cells; format: functional, organism-based; conditions: Human immunodeficiency virus 1, MT4; procedure, shortened: as §1
Human alphaherpesvirus 1 [7] = assay: Inhibitory activity against herpes simplex virus type 1 (HSV-1) McIntyre strain; format: functional, organism-based; procedure, shortened: as §2
Vaccinia virus [8] = assay: Inhibitory activity against vaccinia virus (VV); format: functional, organism-based; conditions: Orthopoxvirus vaccinia
Procedure, shortened: (§3)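 Confluent E6SM cell cultures were inoculated with 100 CCID50 of virus and left for 1 h adsorption, then residual virus was removed. Cultures were incubated with test compound at serial concentrations (400, 200, 100, ... μg/mL). Virus-induced cytopathicity was scored once it reached completion in untreated infected control cultures.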

Human alphaherpesvirus 2 [9] = assay: Inhibitory activity against herpes simplex virus type 2 (HSV-2) Lyons strain; format: functional, organism-based; procedure, shortened: as §2
Human alphaherpesvirus 2 [10] = assay: Inhibitory activity against herpes simplex virus type 2 (HSV-2) G strain; format: functional, organism-based; procedure, shortened: as §2
HEL [11] = assay: Compound was evaluated for inhibitory activity against cytomegalovirus (CMV) Davis strain; NA=Not Active; format: functional, cell-based, Homo sapiens
Procedure, shortened: (§4)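 HEL cell cultures, grown to confluence, received 100 CCID50 of virus. After 1 h adsorption, the inoculum was removed and the cultures were incubated with serial concentrations of compound (400, 200, 100, ... μg/mL).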

[12] = tested on: Human immunodeficiency virus 2; assay: Inhibitory activity against human immunodeficiency virus type 2 (HIV-2) induced cytopathogenicity in MT-4 cells; format: functional, organism-based; conditions: Human immunodeficiency virus 2, MT4
Human alphaherpesvirus 1 [13] = assay: Inhibition of herpes simplex virus type 1 (HSV-1) F strain; format: functional, organism-based; procedure, shortened: as §2
HEL [14] = assay: Compound was evaluated for inhibitory activity against cytomegalovirus (CMV) AD 169 strain; NA=not active; format: functional, cell-based, Homo sapiens; procedure, shortened: as §4
HEL [15] = assay: Compound was evaluated for inhibitory activity against varicella zoster virus thymidine kinase (VZV TK-) 07/1 strain; NA=not active; format: functional, cell-based, Homo sapiens
Cytomegalovirus [16] = assay: Inhibitory activity against cytomegalovirus (CMV) Davis strain; format: functional, organism-based; conditions: Human betaherpesvirus 5; procedure, shortened: as §4
Human alphaherpesvirus 2 [17] = assay: Inhibitory activity against herpes simplex virus type 2 (HSV-2) 196 strain.; format: functional, organism-based; procedure, shortened: as §2
Human alphaherpesvirus 1 [18] = assay: Inhibitory activity against herpes simplex virus type 1 (HSV-1) F strain; format: functional, organism-based; procedure, shortened: as §2
Human alphaherpesvirus 1 [19] = assay: Inhibitory activity against herpes simplex virus type 1 (HSV-1) KOS strain.; format: functional, organism-based; procedure, shortened: as §2
Vaccinia virus [20] = assay: Inhibitory activity against vaccinia virus (VV).; format: functional, organism-based, Orthopoxvirus vaccinia; procedure, shortened: as §3
HEL [21] = assay: Compound was evaluated for inhibitory activity against varicella zoster virus thymidine kinase (VZV TK+) YS strain; NA=not active; format: functional, cell-based, Homo sapiens; procedure, shortened: as §4
Human alphaherpesvirus 1 [22] = assay: Inhibitory activity against herpes simplex virus type 1 thymidine kinase (HSV-1 TK-) VMW 1837 strain.
Cytomegalovirus [23] = assay: Inhibitory activity against cytomegalovirus (CMV) AD 169 strain; format: functional, organism-based; conditions: Human betaherpesvirus 5; procedure, shortened: as §4
Human alphaherpesvirus 1 [24] = assay: Iactivity against herpes simplex virus type 1 (HSV-1) McIntyre strain.; format: functional, organism-based; procedure, shortened: as §2
E6SM [25] = assay: Compound was evaluated for inhibitory activity against herpes simplex virus type 1 thymidine kinase (HSV-1 TK-) B2006 strain; NA=not active; format: functional, cell-based, Homo sapiens; procedure, shortened: as §2
HEL [26] = assay: Compound was evaluated for inhibitory activity against varicella zoster virus thymidine kinase (VZV TK+) OKA strain; NA=Not Active; format: functional, cell-based, Homo sapiens; procedure, shortened: as §4
Human alphaherpesvirus 2 [27] = assay: Inhibitory activity against herpes simplex virus type 2 (HSV-2) G strain.; format: functional, organism-based; procedure, shortened: as §2
E6SM [28] = assay: Inhibitory activity against herpes simplex virus type 2 (HSV-2) Lyons strain.; format: functional, cell-based, Homo sapiens; procedure, shortened: as §2
[29] = tested on: Human immunodeficiency virus 1; assay: Inhibition of human immunodeficiency virus type 1 (HIV-1) induced cytopathogenicity in CEM cells; format: functional, organism-based; conditions: Human immunodeficiency virus 1, CCRF-CEM
Procedure, shortened: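 CEM cells (~3 × 10⁵ cells/mL) were infected with 100 CCID50 of HIV-1 (IIIB)/mL and plated with dilutions of compound. After 4 days at 37 °C, giant cell formation was assessed microscopically.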

[30] = tested on: Human immunodeficiency virus 2; assay: Inhibition of human immunodeficiency virus type 2 (HIV-2) induced cytopathogenicity in CEM cells; format: functional, organism-based; conditions: Human immunodeficiency virus 2, CCRF-CEM
MT4 [31] = assay: Inhibitory activity of compound against human immunodeficiency virus type 1 (HIV-1) induced cytopathogenicity in MT-4 cells; NA=Not Active; format: functional, cell-based; procedure, shortened: as §1
Vaccinia virus [32] = assay: Compound was evaluated for inhibitory activity against vaccinia virus (VV); NA=not active; format: functional, organism-based, Orthopoxvirus vaccinia; procedure, shortened: as §3

| SMILES | EC50 [3] [µg/mL] | EC50 [6] [µg/mL] | EC50 (Human alphaherpesvirus 2 [10]) [µg/mL] | EC50 (HEL [11]) | EC50 [12] [µg/mL] | EC50 (HEL [14]) | EC50 (HEL [15]) | EC50 (Cytomegalovirus [16]) [µg/mL] | EC50 (Human alphaherpesvirus 2 [17]) | EC50 (Human alphaherpesvirus 1 [18]) | EC50 (Human alphaherpesvirus 1 [19]) | EC50 (Vaccinia virus [20]) | EC50 (HEL [21]) | EC50 (Human alphaherpesvirus 1 [22]) | EC50 (Cytomegalovirus [23]) [µg/mL] | EC50 (Human alphaherpesvirus 1 [24]) | EC50 (E6SM [25]) | EC50 (HEL [26]) | EC50 (Human alphaherpesvirus 2 [27]) | EC50 (E6SM [28]) | also measured |
| --- | --- | --- | --- | --- | --- | --- | --- | --- | --- | --- | --- | --- | --- | --- | --- | --- | --- | --- | --- | --- | --- |
| Nc1nc(S)c2ncn(CCOCP(=O)(O)O)c2n1 | 1 (≈ 3.28 µM) |  |  |  |  |  |  |  |  |  |  |  |  |  |  |  |  |  |  |  | EC50 [1]: 9.5 µg/mL (≈ 31.1 µM); EC50 (MT4 [2]): 8.9 µg/mL (≈ 29.2 µM) |
| CCOP(=O)(O)COCCn1cnc2c(N)nc(N)nc21 | > 200 | > 100 | 70 (≈ 221 µM) | Not Active | > 400 | Not Active |  |  |  |  |  |  |  |  |  |  |  |  |  |  | EC50 [4]: 300 µg/mL (≈ 949 µM); EC50 (Human alphaherpesvirus 1 [5]): 300 µg/mL (≈ 949 µM); EC50 (Human alphaherpesvirus 1 [7]): 300 µg/mL (≈ 949 µM); EC50 (Vaccinia virus [8]): > 400 µg/mL; EC50 (Human alphaherpesvirus 2 [9]): 150 µg/mL (≈ 474 µM); EC50 (Human alphaherpesvirus 1 [13]): 200 µg/mL (≈ 632 µM) |
| Cc1ncnc2c1ncn2CCOCP(=O)(O)O | > 200 | > 400 |  |  |  |  | Not Active | 200 (≈ 735 µM) | Not Active | Not Active | Not Active | Not Active | Not Active | Not Active | 100 (≈ 367 µM) | Not Active | Not Active | Not Active | Not Active | Not Active |  |
| Nc1ncnc2c1nc(Br)n2CCOCP(=O)(O)O | > 200 | > 100 |  |  | > 100 |  |  | > 50 | Not Active | Not Active | Not Active | Not Active |  | Not Active | > 50 | Not Active | Not Active |  | Not Active | Not Active | EC50 [29]: > 100 µg/mL; EC50 [30]: > 100 µg/mL |
| CSc1ncnc2c1ncn2CCOCP(=O)(O)O | > 200 | > 200 |  |  | > 400 |  |  | > 400 | Not Active | Not Active | Not Active | Not Active |  | Not Active | > 400 | Not Active | Not Active |  | Not Active | Not Active |  |
| CC(C)OP(=O)(COCCn1ccc(O)cc1=O)OC(C)C |  | > 200 |  | Not Active |  | Not Active | Not Active |  | Not Active | Not Active | Not Active | Not Active | Not Active | Not Active |  | Not Active |  | Not Active | Not Active | Not Active |  |
| CCOP(=O)(O)COCCn1cnc2c(N)ncnc21 | 120 (≈ 398 µM) |  | 70 (≈ 232 µM) | Not Active |  | Not Active |  |  |  |  | Not Active |  |  |  |  |  |  |  |  |  | EC50 [4]: 150 µg/mL (≈ 498 µM); EC50 (Human alphaherpesvirus 1 [7]): 300 µg/mL (≈ 996 µM); EC50 [29]: > 100 µg/mL; EC50 (Human alphaherpesvirus 2 [9]): 150 µg/mL (≈ 498 µM); EC50 [30]: > 100 µg/mL; EC50 (Human alphaherpesvirus 1 [13]): 150 µg/mL (≈ 498 µM) |
| CC(C)OP(=O)(COCCn1ncc(N)nc1=O)OC(C)C | > 100 |  |  |  |  |  |  | > 100 | Not Active | Not Active | Not Active | Not Active |  | Not Active | > 100 | Not Active |  |  | Not Active | Not Active | EC50 (MT4 [31]): Not Active |
| CCOP(=O)(COCCn1cnc2c(N)nc(N)nc21)OCC | > 200 | > 400 |  |  | > 400 | Not Active | Not Active |  | Not Active | Not Active | Not Active | Not Active | Not Active | Not Active |  | Not Active | Not Active | Not Active | Not Active | Not Active |  |
| Cc1cn(CCOCP(=O)(O)O)c(=O)nc1N | > 200 | > 100 |  | Not Active |  | Not Active | Not Active |  | Not Active | Not Active | Not Active |  | Not Active | Not Active |  | Not Active | Not Active | Not Active | Not Active | Not Active | EC50 (Vaccinia virus [32]): Not Active |
| Nc1ccn(CCOCP(=O)(O)O)c(=O)n1 | > 200 |  | 300 (≈ 1200 µM) |  |  |  |  | 70 (≈ 281 µM) |  |  |  |  |  |  | 75 (≈ 301 µM) | Not Active | Not Active |  |  | Not Active | EC50 [4]: 300 µg/mL (≈ 1200 µM); EC50 (Human alphaherpesvirus 1 [5]): 300 µg/mL (≈ 1200 µM); EC50 (Human alphaherpesvirus 1 [13]): 300 µg/mL (≈ 1200 µM); EC50 (MT4 [31]): Not Active |
| Nc1ccnc2c1ncn2CCOCP(=O)(O)O | 13.8 (≈ 50.7 µM) |  | > 400 |  |  |  |  | > 400 |  |  |  |  |  |  | > 400 |  |  |  |  |  | EC50 (Human alphaherpesvirus 1 [5]): > 400 µg/mL; EC50 (Vaccinia virus [8]): > 400 µg/mL; EC50 (MT4 [31]): Not Active |
